System: MS2 coat protein
Assay: apparent Kd, MS2 coat protein; higher = weaker binding; RNA-MaP array; FMN 200 µM where present
Summary of the method: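 The titrant was SNAP-549-labelled MS2 coat protein, run from 0.7 or 1.5 nM in doubling steps to 3 µM. It was applied to designs transcribed by stalled E. coli RNA polymerase on Illumina sequencing-chip clusters, without ligand first and then with constant ligand, in 100 mM Tris-HCl pH 7.5, 80 mM KCl, 4 mM MgCl2, BSA, DTT, yeast tRNA and Tween-20. The apparent Kd is the median of filtered per-cluster binding-curve fits, with green signal normalised to red-channel RNA signal and control-cluster median Fmax.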

[1] = designed as: OFF switch for flavin mononucleotide, no ligand
[2] = ligand present: flavin mononucleotide, designed as: OFF switch for flavin mononucleotide
[3] = designed as: ON switch for flavin mononucleotide, no ligand
[4] = ligand present: flavin mononucleotide, designed as: ON switch for flavin mononucleotide

Row | Sequence | apparent Kd [1] [nM] | apparent Kd [2] [nM] | apparent Kd [3] [nM] | apparent Kd [4] [nM]
1 | AUUUGACACGUAGGAUAUCGCUUAAAUUUAACACGAGAAGGACGAACAUGAGGAUCACCCAUGUAUCAUGGAGUAGAUAAUUUG | 115 | 329 | – | –
2 | CAAUUUAUUGCAGGAUAUACAAUACAAUGAUUAGUAGAAGGGUAUAAUACAUGAGGAUCACCCAUGUCAUGUGUCAUAAUAACC | 36.7 | 27.6 | – | –
3 | AUCAGCUCGUCAGGAUAUGCAUCACUGCUUCGGCAGUGUGGUAAGAUCACAUGAGGAUCACCCAUGUAGAAGGGACGAGCUGAU | 9.83 | 69.4 | – | –
4 | GCUGUCGCGUGAGGAUAUGGUCGGCUGUGCUGACCAGAAGGCAUGUCAAUAGACAUGAGGAUCACCCAUGUGGUUAGGGCGGCU | – | – | 865 | 127
5 | GAUUUGUGAGGAUAUACAUGAGGAUCACCCAUGUGUGUCCAUACGCGUGAGUCUUCAUGUAGAAGGCGCGGGUC | 17.1 | 15.6 | – | –
6 | CCUCCUGGUCAGGAUAUCGGACGUUUUAUUCGACGAGAAGGGACCACAUGAGGAUCACCCAUGUGAUGAAGAAC | 42.4 | 182 | – | –
7 | GUCGAAGCCGUACUGGUCGACGGUCAGGAUAUACAUGAGGAUCACCCAUGUGCUAUUGAUACUAUGUAGAAGGGACCCACCGCA | 13.3 | 19 | – | –
8 | AAGCCCUGAGGAUAUCUCAUCUCGCACAUGAGGAUCACCCAUGUUCUUCUCUGGGUUUCGAGAGAAGGCAGGCCUC | 954 | 641 | – | –
9 | GAAAGGUCAGGAUAUACGUUAUGCUAGUGCUCGUACUAUAAGUAGAAGGGACAUGAGGAUCACCCAUGUGAUAA | 54.8 | 79.4 | – | –
10 | GUGCCUUGGGAGAAGGCCCAAUGCAAAGCAUAGGGAGGAUAUCCAUAUAAUAAAUAAACAUGAGGAUCACCCAUGUGGCACAAA | – | – | 19.4 | 12
11 | UGGUACAUGGGAGGAUAUCGUGUAGACACAUGAGGAUCACCCAUGUCGAUGGAGACAUCGGAGAUCGAGAAGGCCCAUGUACCU | – | – | 84.6 | 8.81
12 | CACGAUGAUGUAGGAUAUAUGCUGGAAUACAGCAUAGAAGGACAUGAGGAUCACCCAUGUUAAGUGCCUCCAAGUAACAUCGUG | 15.4 | 22.4 | – | –
13 | ACUAGAAGCGUGAGAUAUCACAUGAGGAUCACCCAUGUGACGCAGGAUAUAACAAUAUCAGAAGGUUAGAAGGGUGAGCACGCC | – | – | 101 | 52.9
14 | AAGAGUGCAGGAUAUACUUGUUAGGACGGUUGGAUGGUUUGACAUGAGGAUCACCCAUGUAGAAGGGCAGAGAG | 67.7 | 67.8 | – | –
15 | GCCAUGUUAGGAUAUGCCAUUAUACUGCUGGGUAUAGAUUGGUAGAAGGAACAUGAGGAUCACCCAUGUUCGGG | 83.9 | 178 | – | –
16 | UAUUUGUCAGGAUAUGAGUCGUAGAACAAUAGUACUACGUCUCAGAAGGGACAUGAGGAUCACCCAUGUGCCUC | 25.5 | 217 | – | –
17 | UGGUACAUGGGAGGAUAUGGGACAUGAGGAUCACCCAUGUGAAAAUUAAAUAUGCCGAUAGGCAACUAGAAGGCCCAUGUACCU | – | – | 33.1 | 15.4
18 | UUAUUUUUACAGAAGGUUUAAUAAUAUGUAUGAGAAGGAUAUGUAACAUGAGGAUCACCCAUGUUUUAUUUAUAUGAGGUUCGU | 15.3 | 12.5 | – | –
19 | GGGCCGGUGGAGAAGGAGCUUGCAAAACGCAUGCUAGGAUAUCCACAUGAGGAUCACCCAUGUGGGAAUAUCUGGUUUUCACAG | 4.09 | 4.79 | – | –
20 | GGGUACAUGGGAGGAUAUCCUCAAGAGACAUGAGGAUCACCCAUGUAUUAUAAGCCUAAUGGCAUGGAGAAGGCCCAUGUACCG | – | – | 397 | 69.7
21 | UCCUUGUCCUGAGGAUAUCCGAGGUUCCCAAAAGGAGAAGGCAGGACAUGAGGAUCACCCAUGUACCCAGAAAACGUGCAGAGU | 122 | 25 | – | –
22 | UGGCCAAGAGGAUAUACAUGAGGAUCACCCAUGUCCAUCCUGAUGGAUAGGGCCGAGUGUAGAAGGCUUGGUCC | 32.6 | 18 | – | –
23 | GUGGCACAUGAGGAUCACCCAUGUCAGGAUAUCGCGUGGUUUUUUGCGGCCGCGCGCGCGAGAAGGGACGUCUU | 39.2 | 38.1 | – | –
24 | GGGUACAUCGGAGGAUAUCAUGUAAAUACAUGAGGAUCACCCAUGUCGAUGGAGUCAUCGGAGAUUGAGAAGGCCGAUGUACCG | – | – | 14 | 5.75
25 | GCGCGAAGCUAGGAUAUGGGAGCCGAAAGGCUCCCAGAAGGAGCCACAUGAGGAUCACCCAUGUGGUGAUCCUG | 18.6 | 38.6 | – | –
26 | UGCUACGUUUCGUAGCAGUGUCAUCGAGAAGGCCCUGACAUGAGGAUCACCCAUGUUGUUACAUGGGAGGAUAUCGAUGAUACG | – | – | 12 | 4.9
27 | GCGUUCUUGUAGAAGGUACAUACAAUAUCUUUUUAACACAUGACACAUGAGGAUCACCCAUGUUGUAAGGAUAUACAUGAACGC | – | – | 6.8 | 6.91
28 | CACAGGGAUUCAGGAUAUAUUAGCCGAGGCCGCGUAGAAGGGAAAUCCUGACAUGAGGAUCACCCAUGUUAACCCGCCUUCCAU | – | – | 37.6 | 42

Row | Sequence | apparent Kd [1] [nM] | apparent Kd [2] [nM] | apparent Kd [3] [nM] | apparent Kd [4] [nM]
29 | UAGACAUGAGGAUCACCCAUGUACUGGAUUUCAACGCGAUCACAGGAUAUACGGGAUUCGUCCACGUAGAAGGGUGACAACGUC | – | – | 143 | 35.1
30 | CCAUACAUGAGGAUCACCCAUGACAUGAGGAUCACCCAUGUGCAGGAUAUACGUGAUAUAAUAUAGUAGAAGGGCAGACCAAAA | 75.7 | 85.2 | – | –
31 | CUGUGACGGUGCGCAAGUGGACGGAGAAGGCAGACAUGAGGAUCACCCAUGUGAGCCUGCUAUUCUGAGGAUAUCCGUUCGUAC | 27 | 132 | – | –
32 | GCUAGUAUUGCAGGAUAUUGAGAAUAAUUAUUACAAGAAGGGCAUAACAUGAGGAUCACCCAUGUUUUCCUUAAUGAUACUAGC | 5.33 | 5.59 | – | –
33 | UUUUAGCAAGGAUAUACAUUUUUUUUAUUAUCCUCAUUAUUACAUGAGGAUCACCCAUGUAGAAGGUGCAUUUU | 75.9 | 81.5 | – | –
34 | ACCAGGCGAGGAUAUACUUAGAUUUUUUCGUUUAGUCUCGAACAUGAGGAUCACCCAUGUAGAAGGUGCUUCAC | 49.9 | 42.7 | – | –
35 | AAAGAGCGAGGAUAUACAUGAGGAUCACCCAUGUGAAGAUGCAUGGUCUGAACGUCUGGUAGAAGGCGUAUGAA | 161 | 182 | – | –
36 | UUUCAGUCAGGAUAUCGUUAAUUUAAUUGUUUGUUUUAGUUCGAGAAGGGACAUGAGGAUCACCCAUGUACUUU | 20 | 20 | – | –
37 | AAAGCCAACGAAGGAUAUACAAACAUGAGGAUCACCCAUGUGUCUUUCGUGUAACUGGAAUUCGGGUAGAAGGUCGUUGACAUA | 14.9 | 21.7 | – | –
38 | CCUAGUUGGUAAGGAUAUCCUACACUAUUCUGACCCGUGCAAGCUACAUGAGGAUCACCCAUGUGGGAGAAGGUGCGUCAACGC | 13.8 | 15.2 | – | –
39 | AGUUUUGUACAUGAGGAUCACCCAUGUUAAUAUGUGGUAGUCAGAAGGCAUUGAUAGAGUUUUAAUGAGGAUAUGAAUAUUCUG | – | – | 31.8 | 32.3
40 | GUAGCAUACCGAGGAUAUUCUGGGCAUAAAUAAACAUGAGGAUCACCCAUGUGGCGAAAGCCUAGGGAGAAGGCGGAAUGCUAC | – | – | 14.8 | 13.6
41 | CACUGCAAUGUAGGAUAUCGACUGGAUAACAGUCGAGAAGGACAUGAGGAUCACCCAUGUACUAUGAGUGAAUAAUAAGCAGUG | 89 | 950 | – | –
42 | CACGAUCAUGUAGGAUAUAUACUGGAAUACAGUAUAGAAGGACAUGAGGAUCACCCAUGUUAAGUGCCUCCAAGUAAGAUCGUG | 17 | 23 | – | –
43 | ACAUGAGGAUCACCCAUGUAUUACAUGGUUAAGUUUAUAAACAGAAGGCGAUAAUACUUAUUGUUCGAGGAUAUGUAAUCAAUU | 113 | 84.1 | – | –
44 | UCUGGUCGAGGAUAUACAUAACGUGCUUCGGCACGAGAUCUACAUGAGGAUCACCCAUGUAGAAGGCGACCAGA | 16.7 | 46.7 | – | –
45 | AGCAUGUUUACAUGAGGAUCACCCAUGUUUUUUUAGGAUAUCAGAAGGUACAAUUUGUGUUAGAGUAAGGAUAUGAUAUAUGCG | – | – | 12.6 | 8.88
46 | UGUCGGAGCAGAGGAUAUUACAUGAGGAUCACCCAUGUAUGAACCCAUAGCUGGAAACAGCAAUGUAAGAAGGCUGCUCCGACA | 8.97 | 82.4 | – | –
47 | GUGGUCAGACAUGAGGAUCACCCAUGUGGAAUAAAUAACACACAGGAUAUCGAAUAUAAAAUAUACGAGAAGGGUGGAUUGGUG | – | – | 388 | 209
48 | UUUUAACAUGAGGAUCACCCAUGUGAGGAUAUCGAAAUUUAUAUUAAUAUUAAUUUUACGAGAAGGCACAUUUU | 112 | 100 | – | –
49 | GUGUCUAACUAGAAGGCCGUAUGCAAAGCAUACGGAGGAUAUGGGUUCCGGAAACGGACAUGAGGAUCACCCAUGUGGCACAAA | – | – | 94.3 | 13.4
50 | AAACACGGACAUGAGGAUCACCCAUGUGGCGAAAGCCUAACUAGAAGGCAGUAUGCAAAGCAUUCUGAGGAUAUGGGUUCCGUG | – | – | 188 | 18.1
51 | UGCAGACGAGGAUAUGAUUAAUAAUACAUGAGGAUCACCCAUGUAAUACUGAUCUAUGGAUCAGAAGGCGUCUGCU | 17.3 | 14.6 | – | –
52 | AGUGGUGAGCAAGGAUAUCGCCACUGCGUGACCUCACAACGGAUACAUGAGGAUCACCCAUGUGGCGAGAAGGUGCGGGAACGG | 28.1 | 36.9 | – | –
53 | GACGAGGGAGGAUAUGCACGAGGGAUAUCUGACAUGCCUAUACAUGAGGAUCACCCAUGUAGAAGGCCCAGAUA | 10.6 | 13.1 | – | –
54 | UUUCCACAUGAGGAUCACCCAUGUAAGGAUAUGUAGCGCGGGCUGGUGUCCGAGUGUUACAGAAGGUGCUGGCG | 26.3 | 33.7 | – | –
55 | UGGUACAUGGGAGGAUAUCAUGUAUUCACAUGAGGAUCACCCAUGUCGAUGGAGACAUCGGAGAUUGAGAAGGCCCAUGUACCU | – | – | 1270 | 46.9
